# Assay results reported in ChEMBL document CHEMBL1147824, “Synthesis, biological activity, and DNA-damage profile of platinum-threading intercalator conjugates designed to target adenine” (J Med Chem, 2006).
# Tests used:
# NCI-H460 = experiment: Cytotoxicity against human H460 cell line by MTS assay; format: functional, cell-based
# How it was run: (§1)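 Cells kept at 37 °C in humidified 5% CO2/95% air and seeded at 700 cells/well (H460) or 27 500 cells/well (HL-60). Log-phase cells were exposed in triplicate to serial drug dilutions for 72 h; stocks in DMSO, PBS or DMF, final organic solvent under 0.1%. MTS/PMS added for 3 h, A490 read. IC50 from sigmoidal dose-response fit; mean of at least three experiments.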
# HL-60 = experiment: Cytotoxicity against human HL60 cell line by MTS assay; format: functional, cell-based; how it was run: as §1
smiles,measurement,setting,value
CNC(=S)N(C)CCNc1c2ccccc2nc2ccccc12,IC50,NCI-H460,9.5 µM
same,IC50,HL-60,11.5 µM
CCNC(=O)NCCNC(=O)c1cccc2c(NCCN(C)/C(S)=N/C)c3ccccc3nc12,IC50,NCI-H460,> 100 µM
same,IC50,HL-60,> 100 µM
CCNC(=O)NCCCCNC(=O)c1cccc2c(NCCN(C)/C(S)=N/C)c3ccccc3nc12,IC50,NCI-H460,> 100 µM
same,IC50,HL-60,> 100 µM
C/N=C(\S)N(C)CCNc1c2ccccc2nc2c(C(=O)NCCNC(=O)Nc3ccccc3)cccc12,IC50,NCI-H460,31.9 µM
same,IC50,HL-60,> 50 µM
C/N=C(\S)N(C)CCNc1c2ccccc2nc2c(C(=O)NCCCCNC(=O)Nc3ccccc3)cccc12,IC50,NCI-H460,3.1 µM
same,IC50,HL-60,0.39 µM
C/N=C(\S)N(C)CCNc1c2ccccc2nc2c(C(=O)NCCN(C)C)cccc12,IC50,NCI-H460,2.2 µM
same,IC50,HL-60,1.4 µM
C/N=C(\S)N(C)CCNc1c2ccccc2nc2c(C(=O)NCCO)cccc12,IC50,NCI-H460,41.1 µM
same,IC50,HL-60,27.4 µM
C/N=C(\S)N(C)CCNc1c2ccccc2nc2c(C(=O)NCCOC(C)=O)cccc12,IC50,NCI-H460,17.6 µM
same,IC50,HL-60,29.5 µM
